Test results as given in ChEMBL document CHEMBL4368872, “Synthesis and anticonvulsant activity of phenoxyacetyl derivatives of amines, including aminoalkanols and amino acids” (Medchemcomm, 2018).
Activity calls are given as the source filed them. The calls are words filed in the database; no cut-off is given here.

How the values were obtained:
Mus musculus [1] = test: Anticonvulsant activity in CF-1 mouse model of maximal electroshock-induced seizure assessed as suppression of tonic hind limb extension at 100 mg/kg, ip measured at 4 hrs post dose; type: functional, organism-based
In short: (§1)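 Mice dosed i.p. and given maximal electroshock at 50 mA. Read-out is protection, reported as number protected / number tested at 0.25, 0.5, 1 and 4 h after dosing.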

[2] = Neurotoxicity in CF-1 mouse at 30 mg/kg, ip measured after 4 hrs by rotarod test; type: toxicity, organism-based; conditions: in vivo
In short: (§2)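 Mice dosed i.p. were placed on a 1 in. knurled rod turning at 6 rpm. Toxicity was scored as failure to keep balance for at least 1 min, i.e. falling off three or more times. Results are reported as animals showing toxicity / animals tested at each time point.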

Mus musculus [3] = test: Anticonvulsant activity in CF-1 mouse model of subcutaneous pentylenetetrazole-induced seizure assessed as reduction in convulsions at 300 mg/kg, ip measured at 4 hrs post dose; type: functional, organism-based
In short: (§3)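 Mice dosed i.p., then given pentylenetetrazole 85 mg/kg in 0.9% NaCl s.c. into the posterior midline of the neck. Seizures watched for at least 30 min. Scored as protected / tested at 0.5 and 4 h.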

Mus musculus [4] = test: Anticonvulsant activity in CF-1 mouse model of subcutaneous pentylenetetrazole-induced seizure assessed as reduction in convulsions at 30 mg/kg, ip measured at 0.5 hrs post dose; type: functional, organism-based; in short: as §3
Rattus norvegicus [5] = test: Anticonvulsant activity in Sprague-Dawley rat model of maximal electroshock-induced seizure assessed as suppression of tonic hind limb extension at 30 mg/kg, po measured at 2 hrs post dose; type: functional, organism-based
In short: (§4)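 Rats given 30 mg/kg p.o. and tested by maximal electroshock at 150 mA. Scored as number protected / number tested (4 per group) at 0.25, 0.5, 1, 2 and 4 h after dosing.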

Mus musculus [6] = test: Anticonvulsant activity in CF-1 mouse model of subcutaneous pentylenetetrazole-induced seizure assessed as reduction in convulsions at 300 mg/kg, ip measured at 0.5 hrs post dose; type: functional, organism-based; in short: as §3
[7] = Neurotoxicity in CF-1 mouse at 300 mg/kg, ip measured after 0.5 hrs by rotarod test; type: toxicity, organism-based; conditions: in vivo; in short: as §2
Mus musculus [8] = test: Anticonvulsant activity in CF-1 mouse model of maximal electroshock-induced seizure assessed as suppression of tonic hind limb extension at 300 mg/kg, ip measured at 4 hrs post dose; type: functional, organism-based; in short: as §1
Mus musculus [9] = test: Anticonvulsant activity in CF-1 mouse model of maximal electroshock-induced seizure assessed as suppression of tonic hind limb extension at 100 mg/kg, ip measured at 0.5 hrs post dose; type: functional, organism-based; in short: as §1
[10] = Neurotoxicity in Sprague-Dawley rat at 30 mg/kg, po measured after 2 hrs by rotarod test; type: toxicity, organism-based; conditions: in vivo
In short: (§5)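 Rat neurotoxicity after i.p. or p.o. dosing was scored as animals impaired / animals tested at each time point. For p.o. dosing, TD50 was obtained by probit analysis.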

Mus musculus [11] = test: Anticonvulsant activity in CF-1 mouse model of maximal electroshock-induced seizure assessed as suppression of tonic hind limb extension at 30 mg/kg, ip measured at 4 hrs post dose; type: functional, organism-based; in short: as §1
Mus musculus [12] = test: Anticonvulsant activity in CF-1 mouse model of subcutaneous pentylenetetrazole-induced seizure assessed as reduction in convulsions at 100 mg/kg, ip measured at 0.5 hrs post dose; type: functional, organism-based; in short: as §3
Mus musculus [13] = test: Anticonvulsant activity in CF-1 mouse model of maximal electroshock-induced seizure assessed as suppression of tonic hind limb extension at 30 mg/kg, ip measured at 0.5 hrs post dose; type: functional, organism-based; in short: as §1
Mus musculus [14] = test: Anticonvulsant activity in CF-1 mouse model of subcutaneous pentylenetetrazole-induced seizure assessed as reduction in convulsions at 100 mg/kg, ip measured at 4 hrs post dose; type: functional, organism-based; in short: as §3
Rattus norvegicus [15] = test: Anticonvulsant activity in Sprague-Dawley rat model of maximal electroshock-induced seizure assessed as suppression of tonic hind limb extension at 30 mg/kg, po measured at 0.25 hrs post dose; type: functional, organism-based; in short: as §4
[16] = Neurotoxicity in CF-1 mouse at 100 mg/kg, ip measured after 1 hr by rotarod test; type: toxicity, organism-based; conditions: in vivo; in short: as §2
[17] = Neurotoxicity in CF-1 mouse at 30 mg/kg, ip measured after 0.5 hrs by rotarod test; type: toxicity, organism-based; conditions: in vivo; in short: as §2
Mus musculus [18] = test: Anticonvulsant activity in CF-1 mouse model of maximal electroshock-induced seizure assessed as suppression of tonic hind limb extension at 100 mg/kg, ip measured at 1 hr post dose; type: functional, organism-based; in short: as §1
Mus musculus [19] = test: Anticonvulsant activity in CF-1 mouse model of subcutaneous pentylenetetrazole-induced seizure assessed as reduction in convulsions at 30 mg/kg, ip measured at 4 hrs post dose; type: functional, organism-based; in short: as §3
[20] = Neurotoxicity in Sprague-Dawley rat at 30 mg/kg, po measured after 1 hr by rotarod test; type: toxicity, organism-based; conditions: in vivo; in short: as §5
[21] = Neurotoxicity in CF-1 mouse at 100 mg/kg, ip measured after 4 hrs by rotarod test; type: toxicity, organism-based; conditions: in vivo; in short: as §2
[22] = Neurotoxicity in Sprague-Dawley rat at 30 mg/kg, po measured after 0.25 hrs by rotarod test; type: toxicity, organism-based; conditions: in vivo; in short: as §5
Rattus norvegicus [23] = test: Anticonvulsant activity in Sprague-Dawley rat model of maximal electroshock-induced seizure assessed as suppression of tonic hind limb extension at 30 mg/kg, po measured at 1 hr post dose; type: functional, organism-based; in short: as §4
[24] = Neurotoxicity in CF-1 mouse at 300 mg/kg, ip measured after 4 hrs by rotarod test; type: toxicity, organism-based; conditions: in vivo; in short: as §2
[25] = Neurotoxicity in Sprague-Dawley rat at 30 mg/kg, po measured after 0.5 hrs by rotarod test; type: toxicity, organism-based; conditions: in vivo; in short: as §5
Mus musculus [26] = test: Anticonvulsant activity in CF-1 mouse model of maximal electroshock-induced seizure assessed as suppression of tonic hind limb extension at 300 mg/kg, ip measured at 0.5 hrs post dose; type: functional, organism-based; in short: as §1
Rattus norvegicus [27] = test: Anticonvulsant activity in Sprague-Dawley rat model of maximal electroshock-induced seizure assessed as suppression of tonic hind limb extension at 30 mg/kg, po measured at 0.5 hrs post dose; type: functional, organism-based; in short: as §4
[28] = Neurotoxicity in Sprague-Dawley rat at 30 mg/kg, po measured after 4 hrs by rotarod test; type: toxicity, organism-based; conditions: in vivo; in short: as §5
[29] = Neurotoxicity in CF-1 mouse at 100 mg/kg, ip measured after 0.5 hrs by rotarod test; type: toxicity, organism-based; conditions: in vivo; in short: as §2
Mus musculus [30] = test: Anticonvulsant activity in ip dosed CF-1 mouse model of subcutaneous pentylenetetrazole-induced seizure assessed as time required for reduction in convulsions; type: functional
In short: (§6)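 Mice given test compound i.p.; pentylenetetrazole 85 mg kg⁻¹ in 0.9% NaCl injected subcutaneously into posterior midline of neck. Seizures observed for at least 30 min. Protected = no fore and/or hind limb clonus, jaw chomping or vibrissae twitching (3 to 5 s). Screening doses 30, 100, 300 mg kg⁻¹; read at 0.25, 0.5, 1.0, 4.0 h; scored as protected/tested.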

Mus musculus [31] = test: Anticonvulsant activity in ip dosed CF-1 mouse model of subcutaneous pentylenetetrazole-induced seizure assessed as reduction in convulsions; type: functional; in short: as §6
Mus musculus [32] = test: Anticonvulsant activity in CF-1 mouse assessed as protection against 44 mA current-induced seizure at 300 mg/kg, ip after 0.5 hrs by 6 Hz psychomotor test; type: functional, organism-based
In short: (§7)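 Mice dosed i.p. (30, 100, 300 mg/kg; one line at 120 mg/kg read at 15 min). Corneal stimulation at 6 Hz, 44 mA for 3 s from a constant-current device induces a psychomotor seizure with stunned posture, forelimb automatisms, clonus, vibrissae twitching and Straub tail. Scored as number of animals protected / number tested (4 per group) at 0.5 and 2 h.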

[33] = Neurotoxicity in CF-1 mouse at 300 mg/kg, ip measured after 2 hrs by rotarod test; type: toxicity, organism-based; conditions: in vivo; in short: as §2
Mus musculus [34] = test: Anticonvulsant activity in CF-1 mouse assessed as protection against 44 mA current-induced seizure at 100 mg/kg, ip after 0.5 hrs by 6 Hz psychomotor test; type: functional, organism-based; in short: as §7
Mus musculus [35] = test: Anticonvulsant activity in CF-1 mouse assessed as protection against 44 mA current-induced seizure at 30 mg/kg, ip after 0.5 hrs by 6 Hz psychomotor test; type: functional, organism-based; in short: as §7
Mus musculus [36] = test: Anticonvulsant activity in CF-1 mouse assessed as protection against 44 mA current-induced seizure at 100 mg/kg, ip after 2 hrs by 6 Hz psychomotor test; type: functional, organism-based; in short: as §7
[37] = Neurotoxicity in CF-1 mouse at 30 mg/kg, ip measured after 2 hrs by rotarod test; type: toxicity, organism-based; conditions: in vivo; in short: as §2
[38] = Neurotoxicity in CF-1 mouse at 100 mg/kg, ip measured after 2 hrs by rotarod test; type: toxicity, organism-based; conditions: in vivo; in short: as §2
Mus musculus [39] = test: Anticonvulsant activity in CF-1 mouse model of maximal electroshock-induced seizure assessed as suppression of tonic hind limb extension at 100 mg/kg, ip measured at 2 hrs post dose; type: functional, organism-based
Mus musculus [40] = test: Anticonvulsant activity in CF-1 mouse model of maximal electroshock-induced seizure assessed as suppression of tonic hind limb extension at 30 mg/kg, ip measured at 2 hrs post dose; type: functional, organism-based
Mus musculus [41] = test: Anticonvulsant activity in CF-1 mouse assessed as protection against 44 mA current-induced seizure at 30 mg/kg, ip after 2 hrs by 6 Hz psychomotor test; type: functional, organism-based; in short: as §7
Mus musculus [42] = test: Anticonvulsant activity in CF-1 mouse assessed as protection against 44 mA current-induced seizure at 300 mg/kg, ip after 2 hrs by 6 Hz psychomotor test; type: functional, organism-based; in short: as §7
[43] = Neurotoxicity in Sprague-Dawley rat at 100 mg/kg, ip measured after 2 hrs by rotarod test; type: toxicity, organism-based; conditions: Sprague-Dawley, in vivo; in short: as §5
Mus musculus [44] = test: Anticonvulsant activity in CF-1 mouse assessed as protection against 44 mA current-induced seizure at 40 to 80 mg/kg, ip after 0.5 hrs by 6 Hz psychomotor test; type: functional

## Cc1cccc(C)c1OCC(=O)NCC(C)O (configuration not stated)
Mus musculus [1]
  Activity: inactive
[2]
  Activity: Non-Toxic
Mus musculus [3]
  Activity: inactive
Mus musculus [4]
  Activity: inactive
Rattus norvegicus [5]
  Activity: inactive
Mus musculus [6]
  Activity: inactive
[7]
  Activity: Toxic
Mus musculus [8]
  Activity: inactive
Mus musculus [9]
  Activity: inactive
[10]
  Activity: Non-Toxic
Mus musculus [11]
  Activity: inactive
Mus musculus [12]
  Activity: inactive
Mus musculus [13]
  Activity: inactive
Mus musculus [14]
  Activity: inactive
Rattus norvegicus [15]
  Activity: inactive
[16]
  Activity: Non-Toxic
[17]
  Activity: Non-Toxic
Mus musculus [18]
  Activity: inactive
Mus musculus [19]
  Activity: inactive
[20]
  Activity: Non-Toxic
[21]
  Activity: Non-Toxic
[22]
  Activity: Non-Toxic
Rattus norvegicus [23]
  Activity: inactive
[24]
  Activity: Non-Toxic
[25]
  Activity: Non-Toxic
Mus musculus [26]
  Activity: Active
Rattus norvegicus [27]
  Activity: inactive
[28]
  Activity: Non-Toxic
[29]
  Activity: Non-Toxic

## CC(=O)[C@H]1CC[C@H]2[C@@H]3CC[C@H]4C[C@H](O)CC[C@]4(C)[C@H]3CC[C@]12C [BREXANOLONE]
Mus musculus [30]
  Time: 0.17 h
Mus musculus [31]
  ED50: 13.7 mg/kg

## Cc1cccc(C)c1OCC(=O)N[C@H]1CC[C@H](OC(=O)COc2c(C)cccc2C)CC1
Mus musculus [32]
  Activity: inactive
[33]
  Activity: Non-Toxic
[7]
  Activity: Non-Toxic
Mus musculus [34]
  Activity: inactive
Mus musculus [13]
  Activity: inactive
Mus musculus [35]
  Activity: inactive
Mus musculus [36]
  Activity: inactive
[37]
  Activity: Non-Toxic
[17]
  Activity: Non-Toxic
[38]
  Activity: Non-Toxic
Mus musculus [39]
  Activity: inactive
Mus musculus [40]
  Activity: inactive
Mus musculus [26]
  Activity: inactive
Mus musculus [41]
  Activity: inactive
[29]
  Activity: Non-Toxic

## Cc1cccc(OCC(=O)N[C@H]2CC[C@H](O)CC2)c1C
[33]
  Activity: Non-Toxic
Mus musculus [9]
  Activity: inactive
Mus musculus [13]
  Activity: inactive
Mus musculus [35]
  Activity: inactive
Mus musculus [36]
  Activity: inactive
[37]
  Activity: Non-Toxic
[17]
  Activity: Non-Toxic
[38]
  Activity: Non-Toxic
Mus musculus [42]
  Activity: Active
Mus musculus [39]
  Activity: inactive
Mus musculus [40]
  Activity: inactive
Mus musculus [26]
  Activity: Active
Mus musculus [41]
  Activity: inactive
[29]
  Activity: Non-Toxic

## NC(=O)N1c2ccccc2C=Cc2ccccc21 [CARBAMAZEPINE]
[43]
  TD50 at 2 h: 364 mg/kg
Mus musculus [44]
  %max: 75%
